From ChEMBL document CHEMBL1125216, “Potent, orally active imidazo[4,5-b]pyridine-based angiotensin II receptor antagonists” (J Med Chem, 1991)

Assays:
[1] = target: Type-1 angiotensin II receptor (Oryctolagus cuniculus) (UniProt P34976); assay: Binding affinity towards Angiotensin receptor from rabbit aorta
[2] = target: Type-1 angiotensin II receptor (Rattus norvegicus) (UniProt P25095); assay: The compound was tested for inhibition of angiotensin II receptor induced pressor response in rat after intravenous administration.
Sequence of Type-1 angiotensin II receptor (Rattus norvegicus) (P25095 whole entry, looked up): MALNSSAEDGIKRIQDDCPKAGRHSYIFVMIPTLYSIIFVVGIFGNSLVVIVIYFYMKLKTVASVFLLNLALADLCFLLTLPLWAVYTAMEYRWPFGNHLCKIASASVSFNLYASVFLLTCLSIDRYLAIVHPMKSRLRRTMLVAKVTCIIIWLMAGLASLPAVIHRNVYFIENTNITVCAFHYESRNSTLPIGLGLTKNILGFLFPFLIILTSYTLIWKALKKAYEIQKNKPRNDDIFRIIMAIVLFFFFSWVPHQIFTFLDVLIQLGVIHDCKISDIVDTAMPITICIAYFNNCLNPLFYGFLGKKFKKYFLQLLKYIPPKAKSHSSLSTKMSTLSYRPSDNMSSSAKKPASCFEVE

Rattus norvegicus [3] = assay: Percentage peak pressor response in rat after intravenous administration at a dose of 0.03 mg/kg of the compound.; assay type: functional
Method in brief: (§1)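 Male Sprague-Dawley rats (300–400 g), conscious, with arterial (blood pressure) and venous (dosing) catheters. Pressor responses to AII 0.1 μg/kg iv recorded before and after iv compound. Vehicle: saturated NaHCO3 15%, saline 35%, water 50%.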

Rattus norvegicus [4] = assay: Percentage peak pressor response in rat after peroral administration at a dose of 0.3 mg/kg of the compound.; assay type: functional; conditions: route oral
Method in brief: (§2)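 Conscious male Sprague-Dawley rats (300–400 g) fitted with arterial and venous catheters. Compound given orally as a suspension in 1 N NaOH–0.5% methocel (10:90). Pressor response to AII (0.1 μg/kg iv) measured before and after dosing. Peak inhibition of the AII response is expressed as a percentage at each dose.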

Rattus norvegicus [5] = assay: Percentage peak pressor response in rat after peroral administration at a dose of 0.1 mg/kg of the compound.; assay type: functional; conditions: route oral
Method in brief: as §2

Rattus norvegicus [6] = assay: Percentage peak pressor response in rat after peroral administration at a dose of 0.03 mg/kg of the compound.; assay type: functional; conditions: route oral
Method in brief: as §2

Rattus norvegicus [7] = assay: Percentage peak pressor response in rat after intravenous administration at a dose of 0.1 mg/kg of the compound.; assay type: functional
Method in brief: as §1

Rattus norvegicus [8] = assay: Percentage peak pressor response in rat after intravenous administration at a dose of 0.3 mg/kg of the compound.; assay type: functional
Method in brief: as §1

Sequence of Type-1 angiotensin II receptor (Oryctolagus cuniculus) (P34976 whole entry, looked up): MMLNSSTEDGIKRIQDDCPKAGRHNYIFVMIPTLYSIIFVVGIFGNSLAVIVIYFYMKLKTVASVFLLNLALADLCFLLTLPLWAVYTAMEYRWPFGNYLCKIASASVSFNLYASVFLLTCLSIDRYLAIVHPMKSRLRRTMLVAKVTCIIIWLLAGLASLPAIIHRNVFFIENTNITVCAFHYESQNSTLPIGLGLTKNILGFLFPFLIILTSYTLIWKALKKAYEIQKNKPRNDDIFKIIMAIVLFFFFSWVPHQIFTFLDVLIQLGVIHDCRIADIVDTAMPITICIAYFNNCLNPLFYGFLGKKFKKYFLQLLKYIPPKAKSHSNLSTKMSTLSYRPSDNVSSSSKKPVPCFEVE

IC50 [1] [nM]	ED50 [2] [mg/kg]	SMILES	other results
6	–	CCCCC1=NC(Cl)C(C(=O)O)N1Cc1ccc(-c2ccccc2-c2nn[nH]n2)cc1 (stereo not given)	–
0.5	0.45	CCCCc1nc2c(C)cc(C)nc2n1Cc1ccc(-c2ccccc2-c2nn[nH]n2)cc1	–

Further lines, the compound ahead of its results:

SMILES	IC50 [1] [nM]	ED50 [2] [mg/kg]	other results
CCCc1nc2cccnc2n1Cc1ccc(-c2ccccc2-c2nn[nH]n2)cc1	8	–	–
CCc1nc2c(C)cc(C)nc2n1Cc1ccc(-c2ccccc2-c2nn[nH]n2)cc1 [L-158809]	–	–	Peak inhibition (Rattus norvegicus [3]): 36%; Peak inhibition (Rattus norvegicus [4]): 92%; Peak inhibition (Rattus norvegicus [5]): 75%; Peak inhibition (Rattus norvegicus [6]): 52%; Peak inhibition (Rattus norvegicus [7]): 85%; Peak inhibition (Rattus norvegicus [8]): 99%
CCCc1nc2ccc(C)nc2n1Cc1ccc(-c2ccccc2-c2nn[nH]n2)cc1	2	1	–
CCCc1nc2c(C)ccnc2n1Cc1ccc(-c2ccccc2-c2nn[nH]n2)cc1	1	–	–
CCCc1nc2c(C)cc(C)nc2n1Cc1ccc(-c2ccccc2-c2nn[nH]n2)cc1	0.3	0.087	–
